Assay outcomes as filed in PubChem.
A selection: hits, their analogues and other compounds. The true share with any hit is near 1.1%.
S1P3 antag: S1P3 (human) receptor antagonism; CHO S1P3 NFAT-BLA reporter, FRET fluorescence, antagonist mode; AID 485; inhibition, % at 4.98 µM; hit rate 0.27% among 170,000;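 active = inhibition above the plate cutoff, the mean inhibition of test wells on that plate plus 3 SD, cut at about 28% in these data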;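 also: cells challenged with S1P at its EC80 of 0.8 µM; blue over green emission ratio from cleaved BLA substrate after 4 h stimulation; 0% = S1P-stimulated wells and 100% = unstimulated DMSO-only wells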
TNAP act hiacc: increases human TNAP activity under high phosphate acceptor concentration | AID 1136 | activation factor at 20 µM | purified TNAP, CDP-star luminescence, 1 M DEA, 30 min; hits give high values; 0 = EDTA background, 1 = DMSO-only activity | P05186 | 200,000 tested, under 10 active;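 active = activation factor at least 2 at 20 µM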
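Control set: EDTA negative control, DMSO positive control / Assay system: human TNAP / Quantity: TNAP 1/800 final / Evaluation: TNAP activation factor scaled between EDTA and DMSO control wells / Measured by: luminescent substrate turnover signal / Compound dosing: one dose, 20 µM / Times: 30 min enzyme reaction at room temperature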
S1P4 agonist: human S1P4 receptor agonism | O95977 | S1P4-expressing cell line, agonist reporter assay | activation, % at 4.98 µM | hit rate 0.35% among 220,000; in the data active = activation above about 11%;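 also: 0% = DMSO vehicle and 100% = reference agonist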
TNAP inh noacc: inhibitors of human TNAP without phosphate acceptor; P05186; purified TNAP, CDP-star luminescence, 30 min; inhibition, % at 20 µM; hit rate 0.26% among 200,000; AID 1012;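 active = tissue-nonspecific alkaline phosphatase inhibition above about 50% at 20 µM in the single-dose screen, limit read from the data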;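 also: 0% = DMSO negative control and 100% = EDTA positive control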
S1P4 antagonist: blocks the human S1P4 receptor | O95977 | S1P4-expressing cells, antagonist mode, reporter read-out | inhibition, % at 4.98 µM | hit rate 0.26% among 220,000 | AID 1510; in the data active = inhibition above about 29%;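 also: 0% = wells stimulated with agonist and 100% = vehicle wells without agonist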
TNAP inh hi DEA: TNAP (human) inhibition, high acceptor. P05186. purified TNAP, CDP-star luminescence, 1 M DEA. inhibition, % at 20 µM. hit rate 0.03% among 200,000;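 active = over 50% inhibition of tissue-nonspecific alkaline phosphatase at 20 µM in the single-dose screen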;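 also: plate controls were DMSO wells for no effect and EDTA-quenched wells as full inhibition for full effect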
S1P4 ag conf: human S1P4 agonism, confirmation; hit rate 7% among 740; shares compounds with S1P4 agonist; S1P4 agonist cell-based reporter assay; activation, % at 4.98 µM; in the data active = activation above about 12%;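 also: 0% = vehicle and 100% = full reference agonist response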
S1P1 agonist: human S1P1 agonism as S1P4 agonist counter-screen; shares compounds with S1P4 agonist; S1P1 agonist cell-based assay, activation; activation, % at 4.98 µM; hit rate 4% among 740; in the data active = activation above about 21%;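 also: 0% = vehicle wells and 100% = reference agonist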
Target sequence (P21453 whole entry, looked up): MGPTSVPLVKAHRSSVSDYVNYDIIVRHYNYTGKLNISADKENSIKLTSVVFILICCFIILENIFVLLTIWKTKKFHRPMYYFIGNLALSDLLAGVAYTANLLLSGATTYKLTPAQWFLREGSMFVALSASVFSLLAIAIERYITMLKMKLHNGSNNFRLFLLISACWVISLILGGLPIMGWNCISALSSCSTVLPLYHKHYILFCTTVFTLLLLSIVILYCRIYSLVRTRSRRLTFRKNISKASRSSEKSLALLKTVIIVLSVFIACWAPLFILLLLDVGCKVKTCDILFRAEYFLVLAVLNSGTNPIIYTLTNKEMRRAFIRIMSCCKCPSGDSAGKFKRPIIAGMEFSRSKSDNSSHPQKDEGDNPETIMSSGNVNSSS
Active calls of the source: *; · = not tested or not shown.

SMILES	S1P3 antag	TNAP act hiacc	S1P4 agonist	TNAP inh noacc	S1P4 antagonist	TNAP inh hi DEA	S1P4 ag conf	S1P1 agonist
O=C(Nc1ccnc(-c2cccnc2)n1)c1ccc(Cl)c(Cl)c1	·	1.1	27*	-17	19	-6	-1	1
O=C(CCl)Nc1cc2[nH]c(=O)[nH]c2cc1Br	-17	1	1	1	2	-1	·	·
Cc1nc(-c2ccncc2)sc1C(=O)Nc1ccc(Br)cc1	-14	1	20*	-10	4	-4	-1	-8
Cc1ccc(S(=O)(=O)N2CCc3ccccc3C2CC(=O)O)cc1 (configuration not stated)	-19	·	26*	·	9	·	-2	-2
COc1cc(C(=O)NCC(=O)N/N=C/c2ccc(OC(=O)c3ccco3)cc2)cc(OC)c1OC	6	1.1	21*	-11	10	-6	-2	-11
Cc1ccc(C(C(=O)NCc2ccco2)N(C(=O)CNC(=O)c2cccs2)c2c(C)cccc2C)cc1 (configuration not stated)	-1	1	81*	-9	-1	5	-2	-2
CN1c2ccccc2C(=O)/C(=C\Nc2ccc(F)cc2F)S1(=O)=O	-14	·	-2	·	14	·	·	·
O=C(Cn1cncn1)N/N=C/c1ccc(Cl)cc1	11	1.1	1	-11	-5	-6	·	·
COc1ccc(NCC(=O)N/N=C2\CCCC(C)C2)cc1 (configuration not stated)	8	1	23*	-5	-3	0	-2	-4
COCCn1c(=NC(=O)c2cc(Cl)sc2Cl)sc2cc(S(N)(=O)=O)ccc21	2	1	1	-11	-14	-3	·	·
O=C(COc1ccccc1)NCc1cccs1	·	1	14*	5	-1	-1	-3	-4
COc1ccc(-c2[nH]ncc2CN(CC2CCC(=O)N2)C(C)C)cc1F (configuration not stated)	-23	1	0	4	-1	-4	·	·
CC(C(=O)Nc1ccccc1Br)c1ccc([N+](=O)[O-])cc1 (configuration not stated)	6	1	-1	-12	-9	0	·	·
CCC1CCCCN1C(=S)Nc1ccc(OC(F)F)cc1 (configuration not stated)	-22	1	12*	1	0	-1	-2	-3
O=C(NC(=O)N1CCN(C(c2ccccc2)c2ccccc2)CC1)c1ccccc1	-3	·	1	·	-17	·	·	·
CCCCCCCn1ccc(=N)cc1	·	1	-3	-10	-16	-4	·	·
CN=C1S/C(=C\c2cc(C)n(-c3ccccc3F)c2C)C(=O)N1C	·	1	59*	1	-35	1	89*	72*
COc1ccc(CC(=O)Nc2nnc(C(C)(C)C)s2)cc1OC	-9	1.1	32*	-9	-16	-5	-1	-11
CCCN(CCC)CCCNC(=O)c1nn(-c2cccc(OC)c2)c(=O)c2ccccc12	11	1	0	2	11	-4	·	·
Cn1c(N)c(C(=O)Nc2ccc(-c3ccccc3)cc2)sc1=S	-16	·	1	·	3	·	·	·
CCN(CC)C(=O)Cn1c(=O)n(CCCCCC(=O)Nc2ccccc2)c(=O)c2sccc21	8	1	12*	-17	-7	1	-2	-2
N#C/C(=C\c1cccs1)C(=O)c1ccccc1Cl	2	·	36*	·	24	·	-2	-9
Cc1ccc(O)c(C(=O)c2cc(C#N)c3nc4ccccc4n3c2)c1	1	0.7	0	-35	0	30	·	·
COc1ccc(C2=NOC(C(=O)NC(C)(C)C)C2)cc1 (configuration not stated)	-5	1	23*	-13	-16	-1	-2	-9
O=C(Nc1nc(=O)n(C(=O)c2cccc(C(F)(F)F)c2)s1)c1ccccc1	-13	·	2	·	-6	·	·	·
SMILES	S1P3 antag	TNAP act hiacc	S1P4 agonist	TNAP inh noacc	S1P4 antagonist	TNAP inh hi DEA	S1P4 ag conf	S1P1 agonist
Cc1[nH][nH]c(=O)c1C(c1ccc(N(C)C)c(Br)c1)c1c(C)[nH][nH]c1=O	9	·	0	·	1	·	·	·
O=C(O)C1CCCCC1C(=O)NCc1ccc(Cl)c(Cl)c1 (configuration not stated)	-4	1	-1	-6	-7	-4	·	·
O=[N+]([O-])c1cc(S(=O)(=O)N2CCCCC2)ccc1NCCCN1CCOCC1	-5	0.9	0	-5	-14	5	·	·
CC(=O)c1cc2ccc(O)cc2oc1=O	-37	·	104*	·	-59	·	45*	66*
COc1ccc(CNCC(O)COc2cccc3c2OC(C)(C)C3)cc1 (configuration not stated)	19	1	2	-9	-27	-4	·	·
N#Cc1cc2c(=O)n3ccccc3nc2n(-c2ccc(Cl)cc2)c1=O	-8	1	9	1	-15	-1	·	·
COc1ccc(N=C2S/C(=C\c3ccc(OCC(=O)O)cc3)C(=O)N2CCc2c[nH]c3ccccc23)cc1	-17	1	0	5	-20	1	·	·
O=C(CNC(=O)c1ccc(F)cc1)N/N=C/c1cn[nH]c1-c1ccccc1	11	1	16*	34	-19	-1	-2	-3
CCN(C(=O)COC(=O)/C=C/c1c(C)nn(Cc2ccc(C)cc2)c1C)C1CCS(=O)(=O)C1 (configuration not stated)	-8	1	-1	-1	10	1	·	·
O=C(NCc1ccc(Cl)cc1)C(=O)NCC(c1cccnc1)N1CCN(c2ccc(F)cc2)CC1 (configuration not stated)	-11	1	0	-10	-5	-2	·	·
CCN(c1ccccc1)S(=O)(=O)c1cc([N+](=O)[O-])ccc1N	-2	1	17*	-1	-8	0	19*	-5
Cn1c(NC(=O)CC(C)(C)C)cc(=O)n(C)c1=O	17	1	46*	-1	-1	-3	-2	-3
O=C(/C=C/c1cccs1)NCc1ccccc1	-2	1	0	-4	-13	1	·	·
CC(C)Sc1nc2ccc(Br)cc2[nH]1	-8	1	14*	-26	-15	-1	-2	2
Cc1nn(C)cc1C(=O)Nc1cc(Oc2ccc(Cl)cc2)cc([N+](=O)[O-])c1	·	1	0	-6	-27	-2	·	·
NS(=O)(=O)c1ccc(CCNC(=O)CCCC2=NS(=O)(=O)c3ccccc3N2)cc1	-34	1	17*	-6	-5	1	-1	-2
O=C(CC1N=C(Cc2ccccc2)NNC1=O)N/N=C/c1ccc([N+](=O)[O-])cc1 (configuration not stated)	-5	1	1	-4	7	-3	·	·
Cn1cccc1C(=O)C(=O)Nc1cccc(Cl)c1Cl	·	1.1	20*	-11	1	-5	-1	1
O=C(Nc1ccccc1)C1=C[C@H](c2csc3ccccc23)C[C@H](OCc2ccc(CO)cc2)O1	-10	1	16*	-2	-19	-2	-1	0
COc1ccc(OC)c(NC=C2C(=O)OC(C)(C)OC2=O)c1	-14	1	0	1	-8	-4	·	·
